From PMC12541583 (Acta Pharmaceutica Sinica. B, 2025)
Each block holds one molecule with its values, some of them ahead of it.

What was measured:
PARP1 [1] = target: PARP1 (Rattus norvegicus, UniProt P27008); assay: In vitro autoradiography of [18F]AZD9574 on rat brain sections; type: binding; details: blocker 10 μmol/L
PARP1 [2] = assay: In vitro autoradiography of [18F]AZD9574 on NHP cerebellum brain sections; type: binding; details: blocker 10 μmol/L
Outline: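 Rat and NHP brain sections were pre-incubated 10 min at ambient temperature in 50 mmol/L Tris–HCl with 0.1% BSA. They were then incubated 1 h with radioligand (~4 μCi/mL, ~4 nmol/L), with blockers at 10 μmol/L added beforehand. Sections were rinsed twice for 2 min in ice-cold buffer with ethanol, dipped in cold water, air-dried and exposed to imaging plates overnight. ROI radioactivity was taken as % of control; mean ± SD, n = 3.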

PC3 cell lines = assay: In vitro cellular uptake and blocking of [18F]AZD9574 in PC3 cells; type: cell-based; details: blocker 1 μmol/L
Outline: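 PC3 cells were grown in F-12K with 10% FBS and 1% penicillin–streptomycin at 37 °C, 5% CO2, and seeded at 1×10^5 cells/well 24 h before use. After two PBS rinses, 1 μCi/well tracer plus blocking agent was added in serum-free medium for 60 min at 37 °C. Cells were rinsed twice with cold PBS, lysed in 0.1 mol/L NaOH and counted in a gamma counter.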

CYP19A = target: T1, CYP19A (Homo sapiens, UniProt P11511); assay: CYP interactions, CYP19A; type: in vitro ADME
T1 sequence (P11511 1-503): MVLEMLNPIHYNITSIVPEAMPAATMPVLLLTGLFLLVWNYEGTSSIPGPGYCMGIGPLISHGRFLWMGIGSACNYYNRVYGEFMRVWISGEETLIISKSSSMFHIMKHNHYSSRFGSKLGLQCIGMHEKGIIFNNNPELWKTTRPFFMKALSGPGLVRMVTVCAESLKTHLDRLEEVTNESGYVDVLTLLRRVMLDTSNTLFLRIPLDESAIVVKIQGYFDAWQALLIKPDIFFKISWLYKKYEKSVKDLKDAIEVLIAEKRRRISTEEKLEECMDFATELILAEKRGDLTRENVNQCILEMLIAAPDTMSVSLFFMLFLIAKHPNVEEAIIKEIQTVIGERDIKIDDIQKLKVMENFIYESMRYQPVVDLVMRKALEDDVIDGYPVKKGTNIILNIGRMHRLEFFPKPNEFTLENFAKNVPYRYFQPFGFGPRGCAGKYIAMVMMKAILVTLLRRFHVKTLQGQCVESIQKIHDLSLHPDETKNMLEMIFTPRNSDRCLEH

CYP2C9 = CYP2C9 (Homo sapiens, UniProt P11712); assay: CYP interactions, CYP2C9; type: in vitro ADME
CYP2C19 = CYP2C19 (Homo sapiens, UniProt P33261); assay: CYP interactions, CYP2C19; type: in vitro ADME
Sequence of CYP2C19 (P33261 whole entry, species assumed): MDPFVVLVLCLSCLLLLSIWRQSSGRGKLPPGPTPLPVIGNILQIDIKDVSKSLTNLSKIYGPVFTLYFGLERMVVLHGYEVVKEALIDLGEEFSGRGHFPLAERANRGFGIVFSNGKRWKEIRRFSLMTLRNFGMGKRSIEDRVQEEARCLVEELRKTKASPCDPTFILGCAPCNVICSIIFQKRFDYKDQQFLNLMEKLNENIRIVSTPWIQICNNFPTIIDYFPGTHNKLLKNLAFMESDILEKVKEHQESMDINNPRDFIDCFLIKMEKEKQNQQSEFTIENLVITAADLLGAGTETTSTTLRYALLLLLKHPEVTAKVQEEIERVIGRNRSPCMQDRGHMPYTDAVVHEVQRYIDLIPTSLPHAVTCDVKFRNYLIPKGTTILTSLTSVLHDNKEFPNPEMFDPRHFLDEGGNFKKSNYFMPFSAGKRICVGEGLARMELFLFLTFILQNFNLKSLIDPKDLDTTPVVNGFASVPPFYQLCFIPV

PARP1 [3] = target: PARP1 (Macaca mulatta, UniProt H9FQ77); assay: NHP PET imaging of [18F]AZD9574, baseline and blocking; type: in vivo, rhesus monkeys
Sequence of PARP1 (Macaca mulatta, UniProt H9FQ77) (H9FQ77 1-1014): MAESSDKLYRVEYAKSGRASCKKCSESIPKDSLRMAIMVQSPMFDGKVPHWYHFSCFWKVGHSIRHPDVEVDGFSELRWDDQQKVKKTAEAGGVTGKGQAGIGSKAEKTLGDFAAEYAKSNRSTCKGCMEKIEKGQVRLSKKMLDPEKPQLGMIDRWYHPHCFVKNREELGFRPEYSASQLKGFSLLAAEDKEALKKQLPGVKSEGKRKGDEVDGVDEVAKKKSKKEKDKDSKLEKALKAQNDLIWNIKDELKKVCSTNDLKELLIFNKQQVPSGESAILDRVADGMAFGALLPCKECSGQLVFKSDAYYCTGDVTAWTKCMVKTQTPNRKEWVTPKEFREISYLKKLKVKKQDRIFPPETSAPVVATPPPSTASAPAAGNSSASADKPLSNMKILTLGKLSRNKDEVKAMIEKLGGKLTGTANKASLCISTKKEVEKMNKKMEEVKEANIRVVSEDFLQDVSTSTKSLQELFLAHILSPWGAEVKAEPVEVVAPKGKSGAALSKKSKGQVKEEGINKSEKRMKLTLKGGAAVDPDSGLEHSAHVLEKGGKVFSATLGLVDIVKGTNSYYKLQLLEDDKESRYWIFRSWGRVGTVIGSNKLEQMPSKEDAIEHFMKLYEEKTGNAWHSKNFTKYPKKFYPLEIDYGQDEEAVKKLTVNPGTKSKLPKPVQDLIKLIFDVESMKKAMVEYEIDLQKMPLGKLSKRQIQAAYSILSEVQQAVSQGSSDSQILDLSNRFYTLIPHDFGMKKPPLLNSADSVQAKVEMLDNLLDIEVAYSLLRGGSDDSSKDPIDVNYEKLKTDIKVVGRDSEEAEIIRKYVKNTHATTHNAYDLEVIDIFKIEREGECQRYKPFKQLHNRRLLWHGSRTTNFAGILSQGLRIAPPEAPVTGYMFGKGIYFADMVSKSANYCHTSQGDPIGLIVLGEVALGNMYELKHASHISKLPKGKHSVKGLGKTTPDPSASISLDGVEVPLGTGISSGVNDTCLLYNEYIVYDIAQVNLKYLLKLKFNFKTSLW
Outline: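 An iv bolus of tracer (4.05 ± 0.54 mCi) was followed by 90 min dynamic 3D PET acquisition in 36 frames. ROIs were drawn on co-registered T1-weighted MRI. Regional SUV time–activity curves were generated; baseline scans n = 2 animals.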

CYP1A2 = target: T2, CYP1A2 (Homo sapiens, UniProt P05177); assay: CYP interactions, CYP1A2; type: in vitro ADME
T2 sequence (P05177 1-516): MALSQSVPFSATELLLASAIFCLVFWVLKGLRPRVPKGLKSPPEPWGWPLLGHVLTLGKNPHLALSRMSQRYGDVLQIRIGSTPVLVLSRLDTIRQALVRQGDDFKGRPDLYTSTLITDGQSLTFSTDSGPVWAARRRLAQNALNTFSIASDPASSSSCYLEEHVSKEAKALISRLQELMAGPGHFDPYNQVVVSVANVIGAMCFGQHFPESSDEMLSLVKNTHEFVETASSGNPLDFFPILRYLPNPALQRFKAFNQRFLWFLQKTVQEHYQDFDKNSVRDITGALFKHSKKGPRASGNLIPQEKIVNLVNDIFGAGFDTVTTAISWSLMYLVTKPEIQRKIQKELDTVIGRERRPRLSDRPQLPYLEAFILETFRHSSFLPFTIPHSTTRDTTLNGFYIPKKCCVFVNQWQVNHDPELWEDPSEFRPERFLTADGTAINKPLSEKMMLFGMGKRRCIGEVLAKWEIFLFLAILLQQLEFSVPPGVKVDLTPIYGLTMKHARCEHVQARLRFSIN

CYP2D6 = CYP2D6 (Homo sapiens, UniProt P10635); assay: CYP interactions, CYP2D6; type: in vitro ADME
HepG2 cells = assay: CellTiter-Glo luminescent cell viability assay in HepG2 cells; type: cell-based; details: Homo sapiens, HepG2, read-out: HepG2 IC50
[4] = target: human ether-a-go-go-related gene (hERG) channel (Homo sapiens, UniProt Q12809); assay: In vitro hERG channel safety
Sequence of human ether-a-go-go-related gene (hERG) channel (Q12809 whole entry): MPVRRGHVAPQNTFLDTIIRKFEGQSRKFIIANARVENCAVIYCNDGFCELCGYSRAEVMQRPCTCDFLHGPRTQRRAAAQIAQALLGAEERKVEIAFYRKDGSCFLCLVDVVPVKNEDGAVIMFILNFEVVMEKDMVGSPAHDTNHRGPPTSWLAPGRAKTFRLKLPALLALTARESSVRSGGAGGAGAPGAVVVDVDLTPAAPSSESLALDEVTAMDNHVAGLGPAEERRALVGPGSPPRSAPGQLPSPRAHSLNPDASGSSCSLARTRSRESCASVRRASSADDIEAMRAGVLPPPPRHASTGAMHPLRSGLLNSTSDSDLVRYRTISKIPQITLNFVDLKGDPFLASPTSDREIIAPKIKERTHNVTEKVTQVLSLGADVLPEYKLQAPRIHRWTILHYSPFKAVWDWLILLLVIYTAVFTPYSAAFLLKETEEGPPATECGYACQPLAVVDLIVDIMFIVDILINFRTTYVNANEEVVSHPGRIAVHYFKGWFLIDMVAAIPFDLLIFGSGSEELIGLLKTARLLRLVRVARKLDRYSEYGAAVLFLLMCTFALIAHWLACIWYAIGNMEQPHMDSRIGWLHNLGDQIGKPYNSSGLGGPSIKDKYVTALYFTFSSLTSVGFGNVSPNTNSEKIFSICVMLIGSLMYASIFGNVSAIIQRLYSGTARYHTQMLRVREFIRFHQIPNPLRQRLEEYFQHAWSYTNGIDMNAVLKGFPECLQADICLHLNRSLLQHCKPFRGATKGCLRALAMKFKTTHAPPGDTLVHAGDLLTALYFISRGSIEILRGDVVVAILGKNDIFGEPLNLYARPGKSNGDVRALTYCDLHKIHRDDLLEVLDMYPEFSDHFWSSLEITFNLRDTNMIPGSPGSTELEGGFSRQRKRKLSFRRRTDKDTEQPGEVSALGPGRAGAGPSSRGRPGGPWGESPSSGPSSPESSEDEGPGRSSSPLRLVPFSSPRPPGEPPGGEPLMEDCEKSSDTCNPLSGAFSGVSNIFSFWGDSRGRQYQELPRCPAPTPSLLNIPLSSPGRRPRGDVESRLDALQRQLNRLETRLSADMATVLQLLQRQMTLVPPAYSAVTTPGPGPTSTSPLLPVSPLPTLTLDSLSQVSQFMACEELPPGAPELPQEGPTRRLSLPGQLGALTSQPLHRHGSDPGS

MDR1 (P-gp) = MDR1 (P-gp) (Homo sapiens, UniProt P08183); assay: In vitro Pg-P efflux assay; type: in vitro ADME; details: not told
Sequence of MDR1 (P-gp) (P08183 whole entry, species assumed): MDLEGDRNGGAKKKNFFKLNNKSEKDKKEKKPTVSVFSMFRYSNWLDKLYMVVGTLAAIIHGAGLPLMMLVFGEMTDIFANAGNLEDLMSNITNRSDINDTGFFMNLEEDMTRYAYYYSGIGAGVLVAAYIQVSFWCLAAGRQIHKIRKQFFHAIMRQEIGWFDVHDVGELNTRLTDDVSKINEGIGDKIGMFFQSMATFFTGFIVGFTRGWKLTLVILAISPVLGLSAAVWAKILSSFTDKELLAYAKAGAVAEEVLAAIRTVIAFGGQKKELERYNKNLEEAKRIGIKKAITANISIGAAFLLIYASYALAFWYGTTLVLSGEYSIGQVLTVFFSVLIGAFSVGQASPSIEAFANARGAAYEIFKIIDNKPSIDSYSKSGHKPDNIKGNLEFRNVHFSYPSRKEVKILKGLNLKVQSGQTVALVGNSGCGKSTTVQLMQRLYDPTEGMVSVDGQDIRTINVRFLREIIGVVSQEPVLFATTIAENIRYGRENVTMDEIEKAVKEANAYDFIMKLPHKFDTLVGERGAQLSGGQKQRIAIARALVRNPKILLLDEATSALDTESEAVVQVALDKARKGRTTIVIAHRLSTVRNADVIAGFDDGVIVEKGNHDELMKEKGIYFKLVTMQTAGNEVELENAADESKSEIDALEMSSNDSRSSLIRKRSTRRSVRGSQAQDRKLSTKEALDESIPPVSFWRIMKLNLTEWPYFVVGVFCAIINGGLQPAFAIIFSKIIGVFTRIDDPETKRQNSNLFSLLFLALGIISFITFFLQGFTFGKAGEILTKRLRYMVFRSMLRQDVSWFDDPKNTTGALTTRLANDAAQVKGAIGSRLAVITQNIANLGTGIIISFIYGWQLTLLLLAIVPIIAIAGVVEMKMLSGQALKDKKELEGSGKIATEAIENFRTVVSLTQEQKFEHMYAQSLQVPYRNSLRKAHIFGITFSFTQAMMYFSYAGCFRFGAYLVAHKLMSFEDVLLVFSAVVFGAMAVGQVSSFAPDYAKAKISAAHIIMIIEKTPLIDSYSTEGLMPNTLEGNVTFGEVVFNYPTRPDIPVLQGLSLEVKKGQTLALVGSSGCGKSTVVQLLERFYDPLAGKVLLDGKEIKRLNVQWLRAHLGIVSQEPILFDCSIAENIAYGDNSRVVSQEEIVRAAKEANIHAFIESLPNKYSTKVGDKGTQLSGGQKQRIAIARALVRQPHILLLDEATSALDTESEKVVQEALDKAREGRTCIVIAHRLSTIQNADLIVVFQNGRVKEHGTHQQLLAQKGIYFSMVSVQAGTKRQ

CYP3A4 = CYP3A4 (Homo sapiens, UniProt P08684); assay: CYP interactions, CYP3A4; type: in vitro ADME

Sequence of PARP1 (Rattus norvegicus, UniProt P27008) (P27008 whole entry): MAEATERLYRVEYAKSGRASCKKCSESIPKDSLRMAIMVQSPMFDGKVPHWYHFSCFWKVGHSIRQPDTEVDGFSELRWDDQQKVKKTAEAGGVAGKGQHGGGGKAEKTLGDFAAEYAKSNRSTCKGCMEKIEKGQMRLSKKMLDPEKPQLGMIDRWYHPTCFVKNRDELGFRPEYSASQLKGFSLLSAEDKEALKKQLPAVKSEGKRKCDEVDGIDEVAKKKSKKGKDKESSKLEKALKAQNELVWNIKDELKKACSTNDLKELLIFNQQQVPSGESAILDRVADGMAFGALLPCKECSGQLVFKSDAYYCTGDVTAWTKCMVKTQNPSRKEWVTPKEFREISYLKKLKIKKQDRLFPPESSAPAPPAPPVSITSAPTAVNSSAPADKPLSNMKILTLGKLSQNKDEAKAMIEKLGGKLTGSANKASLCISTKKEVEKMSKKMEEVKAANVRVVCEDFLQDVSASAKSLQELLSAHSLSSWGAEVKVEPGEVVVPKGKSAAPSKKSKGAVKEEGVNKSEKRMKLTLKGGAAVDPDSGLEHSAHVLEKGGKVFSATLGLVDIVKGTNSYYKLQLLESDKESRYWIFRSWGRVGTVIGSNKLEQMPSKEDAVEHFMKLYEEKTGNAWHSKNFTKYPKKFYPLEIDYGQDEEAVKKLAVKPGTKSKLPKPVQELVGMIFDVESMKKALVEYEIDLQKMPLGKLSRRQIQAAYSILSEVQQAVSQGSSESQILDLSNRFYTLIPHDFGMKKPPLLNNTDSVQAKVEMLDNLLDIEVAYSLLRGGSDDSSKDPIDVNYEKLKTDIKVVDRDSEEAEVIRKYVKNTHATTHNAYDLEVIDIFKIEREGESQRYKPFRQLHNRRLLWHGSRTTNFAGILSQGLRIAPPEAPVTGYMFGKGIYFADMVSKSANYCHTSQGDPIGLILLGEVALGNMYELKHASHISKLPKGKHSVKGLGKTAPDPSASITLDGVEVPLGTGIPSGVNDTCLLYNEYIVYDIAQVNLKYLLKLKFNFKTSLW

Compound: C[C@]1(c2nc3c(C(N)=O)cccc3[nH]2)CCCN1 [veliparib]
reduction of [18F]AZD9574 radioactivity accumulation in all brain regions (PARP1 [1]): greater than 85%

Compound: O=C(c1cc(Cc2n[nH]c(=O)c3ccccc23)ccc1F)N1CCN(C(=O)C2CC2)CC1 [olaparib, reference compound]
effect on [18F]AZD9574 uptake in the cerebellum (PARP1 [2]): substantial uptake reduction | effect on [18F]AZD9574 uptake (PC3 cell lines): significantly attenuated

Compound: C[C@]12CCCN1CC1=NNC(=O)c3cc(F)cc4[nH]c2c1c34 [pamiparib]
reduction of [18F]AZD9574 radioactivity accumulation in all brain regions (PARP1 [1]): greater than 85%

Compound: CNC(=O)c1ccc(N2CCN(Cc3ccc4nc(C)c(=O)[nH]c4c3F)CC2)c(F)n1 [compound 5, 6-fluoro-5-(4-((5-fluoro-2-methyl-3-oxo-3,4-dihydroquinoxalin-6-yl)methyl)piperazin-1-yl)-N-methylpicolinamide]
IC50 (CYP19A): > 5 µM | IC50 (CYP2C9): > 5 µM | IC50 (CYP2C19): > 5 µM | reduction of [18F]AZD9574 radioactivity accumulation in the cerebellum (area under curve 60-90 min) (PARP1 [3]; pretreatment 0.05 mg/kg): 37.7% | reduction of [18F]AZD9574 radioactivity accumulation in the cerebellum (area under curve 60-90 min) (PARP1 [3]; pretreatment 0.5 mg/kg): 63.4% | effect on [18F]AZD9574 uptake in the cerebellum (PARP1 [2]): substantial uptake reduction | IC50 (CYP1A2): > 5 µM | IC50 (CYP2D6): > 5 µM | IC50 (HepG2 cells): > 100 µM | IC50 [4]: > 100 µM | Papp A→B (MDR1 (P-gp)): 42.5 ×10⁻⁶ cm/s | IC50 (CYP3A4): > 5 µM

Next, values leading:

reduction of [18F]AZD9574 radioactivity accumulation in all brain regions (PARP1 [1]): greater than 85%
Compound: CNCc1ccc(-c2[nH]c3cc(F)cc4c3c2CCNC4=O)cc1 [rucaparib]

reduction of [18F]AZD9574 radioactivity accumulation in all brain regions (PARP1 [1]): greater than 85%
Compound: COC1CCN(C(=O)c2cc(Cc3n[nH]c(=O)c4ccccc34)ccc2F)CC1 [AZD2461]
